An excerpt weighted towards active compounds, which were near 3.3% of everything screened.
Cl transport mod = KCC2 cotransporter modulators, thallium flux, primary screen, cell-based, HEK293 KCC2, FluoZin-2 fluorescence, MLSMR; Solute carrier family 12 member 5 (Homo sapiens), Q9H2X9; KCC2 cells, thallium flux FluoZin-2 fluorescence; B-score of Tl+ flux slope (higher = more flux/activation; lower = inhibition) at 10 µM; 190,000 tested, 2.2% active;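 active = thallium flux slope and its plate-corrected score both differing from the plate sample mean at a set confidence after two filtering rounds, in either direction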;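 note: slope of fluorescence scaled to starting intensity during 10 to 20 s after thallium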
ROMK mod = ROMK potassium channel modulators, primary screen, cell-based, thallium flux, MLSMR library; ATP-sensitive inward rectifier potassium channel 1 (Homo sapiens), P48048; Tet-inducible ROMK, thallium flux fluorescence; actives lie on both sides; B-score at 10 µM; 130,000 tested, 2% active; AID 1918, 2009;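 active = signal ratio slope over the read window, or its plate-corrected B-score, at least 3 SD from the plate mean, either direction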;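 note: B-score of the F/F0 ratio slope over 7 to 12 s after thallium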
PMI act hi M6P = human PMI activators, high substrate, primary screen, biochemical, fluorescence intensity, near-saturating mannose 6-phosphate; Mannose-6-phosphate isomerase (Homo sapiens), P34949; coupled PMI enzyme assay, resazurin fluorescence, 20 min; active compounds read high; 1 = untreated enzyme, 0 = substrate-free blank; activation factor at 20 µM; 190,000 tested, 0.34% active;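 active = activation factor of 2 or more at 20 µM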
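assay system = human phosphomannose isomerase with PGI, G6PDH, diaphorase coupling enzymes | quantity = 15 ng/mL PMI | incubation = enzyme reaction with compound 20 min at room temperature | medium = HEPES pH 7.4 buffer with MgCl2 and Tween-20 | compound dosing = one concentration, 20 µM, in 1% DMSO | measured by = Diaphorase-driven resazurin-to-resorufin fluorescence, excitation 544, emission 590 nm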
ABCG2 inh = ABCG2 efflux pump inhibitors, primary screen, multiplex with ABCB1, IgMXP3 cells, flow cytometry; 190,000 tested, 0.1% active; AID 1325, 2008; JC-1 efflux; inhibition, % at 6.6 µM; Broad substrate specificity ATP-binding cassette transporter ABCG2 (Homo sapiens), Q9UNQ0;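 active = inhibition above 80%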
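material = IgMXP3 (ABCG2) plus far-red-tagged CCRF-Adr (ABCB1) cells | amount = 3 million cells/mL, equal mix of both lines | also added = JC-1 transporter substrate | dosing = one concentration, 6.6 µM final | schedule = 10 min at 25 °C | measured by = flow cytometric JC-1 green MFI at 530 nm | read-out basis = percent efflux inhibition, scaled nicardipine 100% to DMSO 0%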
PMI activator = activators of human PMI, primary screen, biochemical, fluorescence intensity, near-Km mannose 6-phosphate; 190,000 tested, 0.005% active; Mannose-6-phosphate isomerase (Homo sapiens), P34949; activation factor at 20 µM; purified human PMI, coupled resazurin fluorescence, 20 min; active compounds read high; 1 = vehicle control, 0 substrate-free wells; AID 1214, 2008;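 active = activation factor of 2 or more at 20 µM, relative to plate controls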
ABCB1 inh = ABCB1 efflux pump inhibitors, primary screen, cell-based, multiplex, flow cytometry, ABCG2 counter-screen; inhibition, % at 6.6 µM; CCRF-Adr cells, JC-1 efflux; AID 1326, 2008; 190,000 tested, 0.067% active; in the data active = inhibition above about 40%;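 note: higher value means more JC-1 retained so stronger ABCB1 efflux block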
KCC2 sec1 = KCC2 modulators in sodium-free buffer, confirmation, cell-based, HEK293 KCC2, thallium flux, secondary assay. shares compounds with Cl transport mod. normalised thallium flux (F/F0 slope) at 10 µM. AID 1713, 2009. 3,700 tested, 15% active. FluoZin2 fluorescence; active compounds read high;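 active = thallium flux slope above the same plate's solvent-only control mean plus 3 SD; inconclusive = the two replicate wells disagree; inactive = no significant difference from solvent-only control wells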
KCC2 bumet counter = thallium flux persisting under bumetanide in KCC2 cells, confirmation, counter-screen for KCC2 modulator project, cell-based, HEK293 KCC2, FluoZin2, secondary assay 3; AID 1714, 2009; HEK293-KCC2 + bumetanide/ouabain; active compounds read high; 3,700 tested, 49% active; normalized thallium flux at 10 µM; shares compounds with Cl transport mod;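 active = thallium entry rate above the same plate's blocked-transporter control wells by more than 3 SD; inconclusive = the two repeat wells disagree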;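 note: raw slope of fluorescence over initial fluorescence between 10 and 20 s after thallium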
KCC2 secondary2 = KCC2 modulators without ouabain present, confirmation, cell-based, HEK293 KCC2, thallium flux, FluoZin2, secondary assay 2; normalized thallium flux at 10 µM; shares compounds with Cl transport mod; AID 1715, 2009; thallium flux FluoZin2 fluorescence; actives lie on both sides; F/F0 rise rate, 10–20 s post-thallium; 3,700 tested, 23% active;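 active = thallium flux slope more than 3 SD above or below the plate's solvent-only control mean, mostly below; inconclusive = the two repeat wells disagreed; inactive = no significant shift from solvent-only controls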
HEK293 Tl flux = thallium flux modulation in parental HEK cells, confirmation, counter-screen for KCC2 modulator project, cell-based, counterscreen 1. 3,700 tested, 46% active. thallium flux rate (normalised fluorescence) at 10 µM. HEK293 parental cells, thallium flux FluoZin2, ouabain; baseline-ratio fluorescence slope, 10–20 s after thallium. AID 1716, 2009. shares compounds with Cl transport mod;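 active = thallium flux rate significantly above the same plate's solvent-only control wells, beyond their mean plus 3 SD; inconclusive = the two replicate wells gave conflicting results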
KCC2 ouabain = KCC2 inhibitors and activators, ouabain retest, confirmation, HEK-KCC2 cells; shares compounds with Cl transport mod; HEK293-KCC2, thallium flux FluoZin2 fluorescence; bidirectional: low = inhibitor, high = activator; raw Tl+ flux slope (below DMSO = inhibition, above = activation) at 10 µM; 3,700 tested, 48% active;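 active = thallium flux slope beyond 3 SD from same-plate DMSO control mean in most replicates, usually higher, sometimes lower; inconclusive = repeat tests gave conflicting results; inactive = no significant difference from controls in most replicates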;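 note: slope of initial-normalized fluorescence between seconds 10 and 20 after thallium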
HEK counter2 = native HEK Tl+ uptake effects, second counter-screen – HEK cells, counterscreen 2, counter-screen for KCC2 modulator project, confirmation; shares compounds with Cl transport mod; HEK293 parental, thallium flux FluoZin-2 fluorescence slope; thallium flux slope at 10 µM; 3,700 tested, 33% active; AID 1718, 2009;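 active = thallium flux slope above the same plate's solvent-control mean plus 3 SD in both duplicate wells; inconclusive = duplicate wells that disagreed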;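 note: run without ouabain in cells lacking the KCC2 cotransporter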
Large screens that a line does not name were inactive (follow-up assays come after a bar, where shown).

O=C(NC1CCCC1)NS(=O)(=O)c1ccccc1Cl	Cl transport mod 5.67 | KCC2 sec1 inactive | KCC2 bumet counter inactive | KCC2 secondary2 inactive | HEK293 Tl flux inactive | KCC2 ouabain inactive | HEK counter2 inactive
COc1ccc(S(=O)(=O)NC(CC(=O)NCCc2ccccc2)c2ccco2)cc1 (configuration not stated)	none (no result: Cl transport mod) | KCC2 sec1 inactive | KCC2 bumet counter inactive | KCC2 secondary2 inactive | HEK293 Tl flux inactive | KCC2 ouabain inconclusive | HEK counter2 inactive
c1ccc(OCc2nn3c(Cn4nnc5ccccc54)nnc3s2)cc1	Cl transport mod -2.6 | KCC2 sec1 inactive | KCC2 bumet counter inactive | KCC2 secondary2 inactive | HEK293 Tl flux inactive | KCC2 ouabain 0.015 | HEK counter2 inactive
CCNC(=O)Nc1ccc(-n2nc(C)c(C(=O)OCC)c2C)nc1	none
CN1C(C(=O)NCCc2cccs2)CC2Cn3c(nc4cc5ccccc5cc43)C21 (configuration not stated)	Cl transport mod -2.8 (no result: ROMK mod, PMI act hi M6P, ABCG2 inh, PMI activator, ABCB1 inh) | KCC2 sec1 inactive | KCC2 bumet counter inactive | KCC2 secondary2 inactive | HEK293 Tl flux inactive | KCC2 ouabain inactive | HEK counter2 inactive
Cc1cc(C)c(OCC(=O)Nc2nnc(-c3ccco3)o2)c(C)c1	none
Cc1onc(-c2ccccc2Cl)c1C(=O)NC(=S)Nc1ccc(C(C)C)cc1	Cl transport mod 9.94 (no result: ROMK mod, PMI act hi M6P, ABCG2 inh, PMI activator, ABCB1 inh) | KCC2 sec1 inactive | KCC2 bumet counter 0.0133 | KCC2 secondary2 inactive | HEK293 Tl flux 0.0143 | KCC2 ouabain inconclusive | HEK counter2 0.0128
O=c1oc2ccccc2c(Nc2ccc(F)cc2)c1[N+](=O)[O-]	Cl transport mod -3.4 | KCC2 sec1 inactive | KCC2 bumet counter inactive | KCC2 secondary2 inactive | HEK293 Tl flux 0.0063 | KCC2 ouabain inactive | HEK counter2 inconclusive
CCn1c(=O)cc(OCC(=O)N2CCN(c3cccc(C(F)(F)F)c3)CC2)c2ccccc21	none (no result: ROMK mod) | KCC2 sec1 inactive | KCC2 bumet counter inactive | KCC2 secondary2 inactive | HEK293 Tl flux inactive | KCC2 ouabain inconclusive | HEK counter2 inactive
O=C(CSc1cccc2cccnc12)N/N=C/c1ccc(O)cc1	none (no result: ROMK mod, PMI act hi M6P, ABCG2 inh, PMI activator, ABCB1 inh)
COc1ccc(NC(=O)CSc2nnc(-c3ccncc3)n2C)cc1	none (no result: ROMK mod)
CC(C)(C)c1ccc(NC(=O)c2ccsc2)cc1	none (no result: ROMK mod, PMI act hi M6P, ABCG2 inh, PMI activator, ABCB1 inh)
c1coc(-c2nnc3sc(Cc4cccs4)nn23)c1	none (no result: Cl transport mod) | KCC2 sec1 inactive | KCC2 bumet counter inactive | KCC2 secondary2 inactive | HEK293 Tl flux inactive | KCC2 ouabain inconclusive | HEK counter2 inactive
COc1ccc2nc(NC(=S)NC(=O)c3ccco3)sc2c1	Cl transport mod 80 | KCC2 sec1 0.03 | KCC2 bumet counter 0.14 | KCC2 secondary2 0.03 | HEK293 Tl flux 0.075 | KCC2 ouabain 0.097 | HEK counter2 0.039
COc1ccc(NC(=O)CSc2nc(-c3ccncc3)nn2CC(=O)N2CCCC2)cc1	Cl transport mod -4.25 | KCC2 sec1 inactive | KCC2 bumet counter inactive | KCC2 secondary2 inactive | HEK293 Tl flux inactive | KCC2 ouabain inactive | HEK counter2 inactive
COc1ccc(N2CCN(CCCNC(=O)C3CCC(CNc4nc(=S)[nH]c5ccccc45)CC3)CC2)cc1 (configuration not stated)	none
CC1CCN(C(=O)CSc2ccc(-c3ccc(F)cc3)nn2)CC1	Cl transport mod -5.29 | KCC2 sec1 inactive | KCC2 bumet counter inconclusive | KCC2 secondary2 0.0209 | HEK293 Tl flux inactive | KCC2 ouabain 0.015 | HEK counter2 inactive
O=C(CSc1nc2ccccc2n1CCc1ccccc1)NC1CCS(=O)(=O)C1 (configuration not stated)	Cl transport mod 7.2 (no result: ROMK mod) | KCC2 sec1 inactive | KCC2 bumet counter 0.021 | KCC2 secondary2 inactive | HEK293 Tl flux 0.011 | KCC2 ouabain 0.028 | HEK counter2 0.011
CCn1ncc(Cl)c1C(=O)Nc1cc([N+](=O)[O-])ccc1OC	none
COC(=O)c1sccc1NC(=O)CSc1ccccc1NS(=O)(=O)c1ccc(Br)cc1	Cl transport mod 3.5 (no result: ROMK mod) | KCC2 sec1 inactive | KCC2 bumet counter 0.013 | KCC2 secondary2 inactive | HEK293 Tl flux 0.016 | KCC2 ouabain inactive | HEK counter2 0.013
Cc1cccc(/C=C2/S/C(=N/N=C3\CC4CCC3(C)C4(C)C)NC2=O)c1 (configuration not stated)	none (no result: ROMK mod)
Oc1c(Br)cc(C=Nc2ccc3nc(-c4ccccc4)[nH]c3c2)c(O)c1Br	Cl transport mod -3.5 | KCC2 sec1 inactive | KCC2 bumet counter inactive | KCC2 secondary2 inactive | HEK293 Tl flux inactive | KCC2 ouabain 0.013 | HEK counter2 inactive
O=C(COC(=O)COc1ccccc1Cc1ccccc1)Nc1cccnc1Cl	none
CC(=O)c1cccc(NC(=S)NC(=O)c2ccccc2C)c1	none (no result: PMI act hi M6P, PMI activator)
O=C(Cn1cnc2c(nnn2Cc2ccccc2F)c1=O)NCc1ccco1	none (no result: Cl transport mod) | KCC2 sec1 inactive | KCC2 bumet counter inactive | KCC2 secondary2 inconclusive | HEK293 Tl flux inactive | KCC2 ouabain 0.0176 | HEK counter2 inactive
C[C@H](NC(=O)c1nc[nH]c1C(=O)NC1CCN(C(=O)OC(C)(C)C)CC1)C(=O)OCc1ccccc1	none (no result: ROMK mod)
CCn1c2ccccc2c2cc(NC(=O)COC(=O)c3cc(S(N)(=O)=O)c(Cl)cc3Cl)ccc21	none (no result: Cl transport mod, ROMK mod)
O=C(NC(=S)Nc1cccc(C(F)(F)F)c1)c1ccc2nonc2c1	Cl transport mod 52.3 (no result: ROMK mod, PMI act hi M6P, ABCG2 inh, PMI activator, ABCB1 inh) | KCC2 sec1 0.0238 | KCC2 bumet counter 0.121 | KCC2 secondary2 inconclusive | HEK293 Tl flux 0.041 | KCC2 ouabain 0.0628 | HEK counter2 0.0152
